Data on 4 molecules can be found in ChEMBL document CHEMBL1153046, “Synthesis and antitumor activity of substituted triazolo[4,3-a]pyrimidin-6-sulfonamide with an incorporated thiazolidinone moiety” (2009).

This test relates to MCF7. Nature of the test: Antiproliferative activity against human MCF7 cells assessed as cell growth at 100 uM after 48 hrs by alamar blue assay. The test is classed as functional. To be noted: MCF7, 48 h, read-out: Activity. Put shortly:
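NCI three-cell-line primary screen. Cells are seeded and preincubated in microtiter plates. Compound is added at a single 10^-4 M concentration and cultures are incubated 48 h. The end-point is read with alamar blue. Results are given as percent growth relative to untreated control cells.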
As to `COc1ccc(/C=N/c2nc3[nH]nc(C)n3c(=O)c2S(=O)(=O)NN2C(=O)C(CN3CCN(C)CC3)SC2c2cccs2)cc1` (centres undefined), the growth at 100 µM is 46%.

With `COc1ccc(/C=N/c2nc3[nH]nc(C)n3c(=O)c2S(=O)(=O)NN2C(=O)C(CN3CCOCC3)SC2c2cccs2)cc1` (centres undefined), the growth at 100 µM is 24%. The value for `COc1ccc(/C=N/c2nc3[nH]nc(C)n3c(=O)c2S(=O)(=O)NN2C(=O)C(CN3CCOCC3)SC2c2ccc(OC)cc2)cc1` (centres undefined) was 64%. In the case of `COc1ccc(/C=N/c2nc3[nH]nc(C)n3c(=O)c2S(=O)(=O)NN2C(=O)C(CN3CCN(C)CC3)SC2c2ccc(OC)cc2)cc1` (centres undefined) it was 9%.
